Source: ChEMBL document CHEMBL1141553, “Synthesis and pharmacological activity of chalcones derived from 2,4,6-trimethoxyacetophenone in RAW 264.7 cells stimulated by LPS: quantitative structure-activity relationships” (Bioorg Med Chem, 2008)

How the values were obtained:
RAW264.7 = experiment: Inhibition of LPS-induced nitric oxide production in mouse RAW264.7 cells; type: functional, cell-based
Method in brief: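 Compounds were pre-added 30 min before LPS stimulation for 24 h. Supernatant was mixed 1:1 with Griess reagent (1% sulfanilamide, 0.1% naphthylethylenediamine dihydrochloride, 2% phosphoric acid) for 5 min at room temperature. Nitrite was read at OD 550 nm against a NaNO₂ standard curve. IC50 came from dose–inhibition curves, mean of four independent experiments.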

[1] = Cytotoxicity against mouse RAW264.7 cells assessed as cell viability at 13.10 uM by MTT assay; type: cell-based; conditions: read-out: Activity
[2] = Selectivity for iNOS to eNOS
[3] = Cytotoxicity against mouse RAW264.7 cells assessed as cell viability at 3.78 uM by MTT assay; type: cell-based; conditions: read-out: Activity
[4] = Selectivity for iNOS to nNOS

Row | Structure (SMILES) | IC50 (RAW264.7) [µM] | viability at 13.1 µM [1] [%] | Selectivity ratio [2] | viability at 3.78 µM [3] [%] | Selectivity ratio [4]
1 | COc1cc(OC)c(C(=O)/C=C/c2ccc3c(c2)OCO3)c(OC)c1 | 13.1 | 100 |  |  | 
2 | CC(=N)NCc1cccc(CN)c1 [1400W] | 3.78 |  | 5000 | 82 | 200
